High-throughput results deposited in PubChem by several laboratories.
Calb FLC: affects C. albicans growth with fluconazole | C. albicans CaCi-2 (fluconazole-resistant clinical isolate) + fluconazole, Alamar Blue growth, 48 h | growth inhibition, % (test concentration not listed) | 300,000 tested, 0.57% active;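 active means growth inhibition above about 58% in most replicates, limit read from the data, passing the limit was not always enough; inconclusive means exactly half the replicates above a set limit; inactive means most replicates below a set limit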;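 further: all wells also contain fluconazole at 8 µg/ml as a sub-toxic cotreatment; 0% = median of DMSO wells and 100% = median of geldanamycin control wells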
T cruzi repl: T. cruzi replication inhibition | T. cruzi beta-gal in NIH3T3, luminescence, 90 h | 300,000 tested, 1.4% active | inhibition, % (concentration not given with the values);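 active means mean inhibition across valid replicates above about 55%, limit read from the data; inconclusive means mean below that limit but half or more replicates reach it; inactive means mean below it, under half of replicates reach it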;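 further: signal also drops with host cell toxicity which is not excluded here; 0% = plate median of DMSO wells and 100% = zero luminescence signal; higher percent means less beta-gal luminescence so fewer parasites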
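Assay system: NIH/3T3 fibroblasts plus reporter T. cruzi. Amount: NIH/3T3 cells, 5,000 per well. Buffer or medium: DMEM, 2% fetal bovine serum. Doses: compound pinned at 50 nL/well, DMSO. Schedule: ≥90 h infection period, 3 h prior cell attachment. Signal: luminescent β-galactosidase signal after 60 min lysis. Read-out: parasite load inhibition, %.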
SKKanGAS inh: inhibitors of SKKanGAS S. pyogenes growth in kanamycin (SK-promoter or general growth effect); BacTiter-Glo, 6 h; inhibition, % at 7.5 µM; 300,000 tested, 1.3% active;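 active means mean replicate score, as percent of positive control median, at least 50; inconclusive means mean below 50 but one replicate at or above 50; inactive means mean and every replicate below 50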;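 further: strain carries kanamycin resistance gene driven by streptokinase promoter and grows in 40 µg/ml kanamycin; loss of luminescence reflects streptokinase promoter inhibition or plain growth inhibition; 0% = median of DMSO wells and 100% = positive control at its reference dose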
Mdm2 MdmX PPI: disrupts the human Mdm2-MdmX interaction | SaOS-2 split-luciferase Mdm2/MdmX complementation, luminescence | inhibition, % at 8 µM | 330,000 tested, 3% active | O15151+Q00987;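 active means inhibition of at least 50% at 8 µM in the primary screen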
CSC inhib: blocks cancer stem cells. inhibition, % at 7.5 µM. AID 2717. 300,000 tested, 1.1% active. cancer stem cell-like cells viability, luminescence; in the data active means inhibition above about 75%; inconclusive means no clear call, values can overlap the other calls; tested in HMLE shEcad cells
Beta apoptosis: beta cell apoptosis inhibition; INS-1E cytokine-induced death, ATP luminescence, 48 h; percent of positive-control rescue, neutral wells zero; protection from apoptosis, % (concentration not given with the values); 300,000 tested, 0.8% active; AID 435005;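 active means Every replicate reaches about 75%, or at least half do and their mean reaches it too, limit read from the data; inconclusive means At least half of replicates reach the limit but their mean does not; inactive means Under half of replicates reach the limit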;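 further: 0% = cytokine-treated negative control wells and 100% = positive control rescue; higher means more ATP so stronger rescue from cytokine killing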
Starred values were filed as active, the others as inactive; ? = inconclusive; . = no result given. Most compounds without a hit are left out; they make up all but 5.7% or so of the library.

SMILES	Calb FLC	T cruzi repl	SKKanGAS inh	Mdm2 MdmX PPI	CSC inhib	Beta apoptosis
Cc1ccc(OCC(=O)NCCCNC(=O)c2ccccn2)cc1C	-7.1	9.8	2.4	18.6	-4.2	.
O=c1[nH]c(Nc2ccc3c(c2)OCCO3)nnc1Cc1ccccc1	120.2*	-6.9	9.5	-3.2	-1.2	.
CCN(CC)CCSc1nnc2c3cc(C)ccc3n(Cc3ccccc3)c2n1	13.5	57.5*	-0.2	30.1	4.7	11.1
CCOC(=O)CNC(=O)N1CCCC(CNS(=O)(=O)Cc2ccccc2)C1 (configuration not stated)	10.3	-10.0	4.4	-0.4	-6.3	-5.3
CCc1ccc(CN2CCCC(CNC(=O)c3cccc(OC)c3OC)C2)cc1 (configuration not stated)	2.9	61.3*	-2.8	15.2	-4.6	5.0
O=C(NCCc1ccncc1)Nc1ccc(Cl)c(Cl)c1	-22.0	68.5*	1.2	7.4	7.6	-7.0
CCN1CCN(C(=O)CCc2nnc(CCCCc3ccccc3)o2)[C@@H](C)C1=O	?	-8.2	-24.6	-5.2	1.5	0.0
CC(C)c1ccc(NC(=O)c2cc(S(=O)(=O)NCC3COc4ccccc4O3)ccc2F)cc1 (configuration not stated)	-2.7	21.9	68.9*	25.7	123.4*	58.0
COc1cccc(CN2CCN(Cc3cccc(Oc4ccccc4)c3)CC2)c1OC	-11.0	12.0	-3.8	0.3	30.6	-6.8
CC(C(=O)Nc1ccc(F)c(F)c1F)N(C)CCOc1ccccc1 (configuration not stated)	40.4	11.2	11.2	34.0	2.3	-8.3
Cc1cc(Cl)ccc1OCC(=O)OCC(=O)c1c(N)n(C)c(=O)n(C)c1=O	.	.	.	20.7	.	0.1
Cc1ccc(-n2c(N)c(S(=O)(=O)c3ccccc3)c3nc4ccccc4nc32)cc1	3.1	17.6	13.8	13.4	.	2.2
O=C1CC(N(CCc2ccccc2)C(=S)Nc2ccccc2)C(=O)N1c1ccc(F)cc1 (configuration not stated)	9.9	52.9	22.6	12.1	38.1	12.9
COc1cccc(N2C(C(C)=O)=NN(c3ccccc3)C2c2ccc(N3CCOCC3)cc2)c1 (configuration not stated)	-26.5	76.6*	9.9	24.4	7.4	3.7
CCOC(=O)C1=C(N)c2ccccc2CC1C1CCCC1 (configuration not stated)	4.6	6.9	55.3*	-25.1	24.9	-2.1
Cc1ccc(CN2C(=O)c3ccccc3NC2c2cc(Br)ccc2O)cc1 (configuration not stated)	0.5	11.3	104.1*	10.9	110.0*	3.2
Cc1ccc(Cn2nnc3c(=O)n(CC(=O)NCc4ccccc4)cnc32)cc1	-12.7	-17.6	-14.9	29.9	38.1	8.7
Cc1oc(CC(C)C)cc1C(=O)Nc1cccc2ccccc12	19.1	-31.7	20.7	26.1	80.4*	-3.8
CCOC(=O)c1c(NC(=O)COc2cccc3c2CCN(Cc2ccc(F)cc2)C3=O)sc2c1CCC2	10.7	-1.3	5.4	19.0	9.3	.
CC(O)CC(=O)NOCc1ccccc1 (configuration not stated)	.	.	.	2.7	.	.
C[C@H](CO)N1C[C@H](C)[C@@H](CN(C)C)Oc2c(NS(=O)(=O)c3cccs3)cccc2C1=O	.	.	.	2.0	6.5	-1.0
COCC1CCCCN1Cc1cn[nH]c1-c1ccc2cc(OC)ccc2c1 (configuration not stated)	-7.5	70.5*	0.6	-6.3	-6.0	0.9
O=C(N/N=C\c1ccc(-c2ccc([N+](=O)[O-])cc2)o1)C1COc2ccccc2O1 (configuration not stated)	-14.1	59.3*	3.2	9.6	-1.9	-2.2
CC(=O)NC(C)c1cc(F)c2cccnc2c1O (configuration not stated)	.	.	.	22.2	-4.4	-7.8
Cc1cc(C(=O)N/N=C/c2cc(Cl)cc([N+](=O)[O-])c2O)c2ccccc2n1	79.2*	24.3	114.4*	19.7	45.0	5.1
SMILES	Calb FLC	T cruzi repl	SKKanGAS inh	Mdm2 MdmX PPI	CSC inhib	Beta apoptosis
COc1ccc(N/C=C2/Sc3ccccc3NC2=O)cc1	-5.8	67.9*	3.7	-96.9	-4.1	9.2
N#Cc1ccccc1OCC(=O)OCCCOC(=O)COc1ccccc1C#N	15.6	-17.9	-0.7	13.3	-4.1	-7.4
CN1CCN(C(c2ccccn2)c2cc(Cl)c3cccnc3c2O)CC1 (configuration not stated)	100.7*	?	19.0	49.4	62.2	15.2
O=C(NCc1ccco1)c1cc(-c2ccc3c(c2)OCO3)on1	-7.4	-9.3	-0.8	-49.1	82.0*	2.6
CCOC(=O)Cc1cc(=O)n2[nH]cc(-c3cccc(Br)c3)c2n1	9.6	-17.7	71.2*	14.3	27.0	1.3
O=C(CSc1nncc2ccccc12)Nc1cccc(O)c1	-7.8	-16.8	-1.4	-15.3	14.5	2.9
O=C(CNC(=O)c1ccccc1Br)N/N=C/c1cc(Br)ccc1O	-4.0	45.6	72.8*	36.4	31.5	42.8
O=C(Nc1nc(-c2ccc3c(c2)OCCO3)cs1)c1ccco1	13.2	-1.4	56.5*	-127.9	5.2	2.8
Clc1ccc(CSc2nnc(-c3ccncc3)s2)cc1	12.9	59.4*	-3.4	15.6	2.7	-5.5
c1ccc(Cc2cc[n+](Cc3ccccn3)cc2)cc1	-12.9	0.7	-2.2	0.1	-2.5	14.7
NC(=S)Nc1cccc2[nH]ccc12	-13.5	64.0*	1.9	6.5	-8.3	-3.2
O=C(CNc1n[nH]c(=O)[nH]c1=O)N/N=C/C=C/c1ccccc1	-13.4	3.5	0.4	-0.1	-2.6	-2.9
C/C(=N\N=C(/N)SC1CC(=O)N(c2ccc(Br)cc2)C1=O)c1cccs1 (configuration not stated)	65.3	4.2	98.3*	-25.4	46.9	-11.7
COc1cc(NC(=O)CSc2nc3[nH]c(=O)cc(O)c3s2)cc(OC)c1OC	.	.	.	-0.2	-5.6	0.6
CC(C)N1CC(O)=C(c2nc3ccccc3[nH]2)C1=N	-0.3	-10.0	-3.0	0.7	-0.3	-1.5
O=C(Nc1nc(-c2ccco2)c(-c2ccco2)s1)c1cnccn1	.	70.4*	29.2	22.7	16.2	-0.5
O=[N+]([O-])/C=C/c1cn(Cc2ccc(F)cc2)c2ccccc12	-20.6	1.4	3.7	22.2	137.0*	78.2*
CCOC(=O)C1=CC[C@@H](c2ccccc2Cl)N(S(=O)(=O)c2ccc(C)cc2)[C@H]1C(=O)OCC	.	.	.	17.1	18.1	7.2
CCn1c(=O)c(C(=O)NCc2cccnc2)c(O)c2ccccc21	94.2*	7.4	-1.3	47.3	-10.1	-3.0
O=S1(=O)CC=C(CSC(=S)NC2CCS(=O)(=O)C2)C1 (configuration not stated)	28.9	-9.0	.	30.5	6.2	-11.0
COc1cc(C(=S)N2CCOCC2)cc(OC)c1OC(=O)c1cccc(C)c1	-3.5	2.9	7.5	5.0	-8.1	3.1
CCn1c(-c2ccccc2)c[nH]c1=S	-1.6	-15.4	72.5*	-1.3	.	-6.6
